{"source": "paper PMC8526398", "about": "(Bioorganic & medicinal chemistry letters, 2021)", "key": {"[1]": {"biological_target": "full-length human GRB2 (EGFR/GRB2 PPI) (Homo sapiens, UniProt P62993)", "sequence (P62993 whole entry)": "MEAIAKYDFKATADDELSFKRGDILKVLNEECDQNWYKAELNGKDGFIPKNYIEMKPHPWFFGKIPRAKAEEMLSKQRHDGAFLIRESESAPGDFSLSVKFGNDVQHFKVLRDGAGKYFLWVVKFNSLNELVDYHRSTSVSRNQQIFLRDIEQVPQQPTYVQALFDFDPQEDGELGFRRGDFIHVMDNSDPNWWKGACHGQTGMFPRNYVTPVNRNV", "format": "binding"}, "EGFR/GRB2 PPI": {"tested_on": "EGFR/GRB2 PPI", "conditions": "cited from earlier work"}, "[2]": {"assay": "Parallel artificial membrane permeability assay", "format": "in vitro ADME", "conditions": "PAMPA, 1% egg lecithin in n-dodecane", "how_it_was_run": "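Artificial membrane of 1% egg lecithin in n-dodecane. Test compound at 500 μM added to the donor side; incubated 5 h at room temperature. Compound in the receiving solution quantified by HPLC. Percent transport (%T) and apparent permeability coefficient (Papp, cm·s−1) calculated from previously reported equations; values given with SD.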"}}}
{"smiles": "COC(=O)Cc1ccc([C@H]2/C=C/C[C@@H](Cc3cccc4ccccc34)CNC(=O)[C@H](CC(N)=O)NC(=O)C3(CCCCC3)NC(=O)C2)cc1", "note": "[Compound 8]", "values": [{"measurement": "Ki", "setting": "[1]", "value": "> 20000", "unit": "nM"}]}
{"smiles": "CC(=O)N[C@@H](Cc1ccc(OP(=O)(O)O)cc1)C(=O)NC1(C(=O)N[C@@H](CC(N)=O)C(=O)NCCCc2cccc3ccccc23)CCCCC1", "note": "[Compound 2]", "values": [{"measurement": "IC50 relative to compound 1", "setting": "EGFR/GRB2 PPI", "value": "two orders of magnitude lower than 1"}]}
{"smiles": "NC(=O)C[C@@H]1NC(=O)C2(CCCCC2)NC(=O)[C@@H](CC(=O)O)[C@@H](c2ccc(CP(=O)(O)O)cc2)/C=C/C[C@@H](Cc2cccc3ccccc23)CNC1=O", "note": "[Compound 4]", "values": [{"measurement": "IC50", "setting": "EGFR/GRB2 PPI", "value": 2, "unit": "nM"}]}
{"smiles": "NC(=O)C[C@@H]1NC(=O)C2(CCCCC2)NC(=O)C[C@@H](c2ccc(CC(=O)O)cc2)/C=C/C[C@@H](Cc2cccc3ccccc23)CNC1=O", "note": "[Compound 7]", "values": [{"measurement": "permeability through the artificial membrane (in words)", "setting": "[2]", "value": "good permeability"}]}
{"smiles": "NC(=O)C[C@@H]1NC(=O)C2(CCCCC2)NC(=O)C[C@@H](c2ccc(CP(=O)(O)O)cc2)/C=C/C[C@@H](Cc2cccc3ccccc23)CNC1=O", "note": "[Compound 3]", "values": [{"measurement": "permeability through the artificial membrane (in words)", "setting": "[2]", "value": "poor permeability"}]}
